The record followed here is ChEMBL document CHEMBL1146002, “Substituted N-(2-aminophenyl)-benzamides, (E)-N-(2-aminophenyl)-acrylamides and their analogues: novel classes of histone deacetylase inhibitors” (Bioorg Med Chem Lett, 2006).

Data set [1] in a line: Half life in iv dosed rat. Type of data set: ADME, organism-based. As to conditions: in vivo.
Data set [2] can be described thus: Bioavailability in rat. The class given is ADME, organism-based. To be noted: in vivo.
The next data set concerns the target Histone deacetylase 1 (Homo sapiens, UniProt Q13547). The experiment in a line: Inhibition of human recombinant HDAC1.
Another data set relates to HMEC. The experiment in a line: Cytotoxicity against human HMEC cells. The class given is functional, cell-based. The method, boiled down:
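Cytotoxicity toward normal cells was measured as inhibition of proliferation of human normal mammary epithelial cells (HMEC), reported as IC50.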

Data set [3] deals with Histone deacetylase (Homo sapiens) (UniProt Q13547+O15379+Q9UBN7+Q92769+Q9UQL6+Q8WUI4+Q9BY41+Q96DB2+P56524+Q9UKV0+Q969S8). The experiment in a line: Inhibition of HDAC assessed as ability to induce histone acetylation in human T24 cells. The class given is functional, cell-based. To be noted: T-24. The method, boiled down:
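T24 human bladder carcinoma cells treated at […] for 16 h. Histones acid-extracted, separated by SDS–PAGE and immunoblotted with antibodies specific for acetylated histone H4; total H4 also probed. Dose-dependence judged from blot.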

A further data set deals with T-24. The experiment in a line: Induction of p21 WAF1/Cip1 transcription in human T24 cells assessed by luciferase reporter gene activity. The class given is functional, cell-based.
Data set [4] deals with HCT-116. The experiment in a line: Cell cycle arrest in human HCT116 cells at G2/M phase. The class given is functional, cell-based. The procedure, abridged:
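HCT116 cells treated with compounds in 1% DMSO for 16 h, then harvested by trypsinization and fixed. DNA was stained with propidium iodide and analysed by flow cytometry. The (G2+M)/S ratio is the percentage of gated cells in G2/M divided by the percentage in S phase.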

Data set [5] deals with HCT-116. The data set can be described thus: Antiproliferative activity against human HCT116 cells by MTT assay. The class given is functional, cell-based.
Data set [6] concerns HCT-116. The experiment in a line: Antitumor activity against human HCT116 cells xenografted in mouse at 50 mg/kg, ip. The class given is functional. To be noted: HCT-116, ip, route intraperitoneal, read-out: TGI. The procedure, abridged:
(§1)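 Human tumour cells grown as xenografts in mice; compounds given daily by intraperitoneal injection. Antitumour activity is expressed as % tumour growth inhibition relative to vehicle-treated controls. Body weight was followed as the measure of gross toxicity.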

Another data set relates to SW48. The experiment in a line: Antitumor activity against human SW48 cells xenografted in mouse at 50 mg/kg, ip. The class given is functional. To be noted: route intraperitoneal, read-out: TGI. The procedure, abridged:
as §1
(In general: In xenograft studies the graft and the host belong to different species.)

SMILES strings stand for the structures. Active and inactive are the calls of the source. The calls are words filed in the database; no cut-off is given here.

Sequence of Histone deacetylase 1 (Q13547 whole entry): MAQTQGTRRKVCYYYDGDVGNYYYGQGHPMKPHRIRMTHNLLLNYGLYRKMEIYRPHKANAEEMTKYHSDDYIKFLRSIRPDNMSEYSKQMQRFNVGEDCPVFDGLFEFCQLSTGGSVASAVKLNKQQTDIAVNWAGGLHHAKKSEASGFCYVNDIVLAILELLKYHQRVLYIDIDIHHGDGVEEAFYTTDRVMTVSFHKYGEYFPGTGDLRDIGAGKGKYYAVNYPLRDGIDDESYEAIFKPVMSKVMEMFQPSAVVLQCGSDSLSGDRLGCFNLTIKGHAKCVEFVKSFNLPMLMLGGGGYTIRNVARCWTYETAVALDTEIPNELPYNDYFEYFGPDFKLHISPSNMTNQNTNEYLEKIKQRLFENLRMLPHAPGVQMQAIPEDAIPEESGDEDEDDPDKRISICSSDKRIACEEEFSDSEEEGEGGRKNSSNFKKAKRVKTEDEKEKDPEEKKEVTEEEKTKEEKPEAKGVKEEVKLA

Usually half-life stands for how long it takes for the measured level to halve. What is called bioavailability is dose-corrected exposure relative to a reference, in per cent. Usually IC50 stands for the concentration needed to halve the response being measured. In [1], `COc1cc(NCc2ccc(/C=C/C(=O)Nc3ccccc3N)cc2)cc(OC)c1OC` showed a half-life of 108 min. This molecule returned a bioavailability in [2] of 65%. Besides, the concentration for half-maximal inhibition (IC50) on Histone deacetylase 1 stood at 2 µM; in the data set on HMEC it was 39 µM. For the same molecule, in data set [3], the Activity entry is “Dose-dependent effect”. Also, the result in the data set on T-24 and in the data set on HCT-116 [4] was Active.
Regarding `Nc1ccccc1NC(=O)/C=C/c1ccc(NCc2ccc(F)cc2)nc1`, the figures for the half-maximal inhibitory concentration (IC50) on Histone deacetylase 1 and in the data set with HCT-116 [5] were 5 µM and 2 µM, respectively.
Taken in the same sequence, the figures for `CN(C)c1ccc(CNc2ccc(/C=C/C(=O)Nc3ccccc3N)cn2)cc1` were 4 µM and 3 µM.
In the case of `COc1cccc(NCc2ccc(/C=C/C(=O)Nc3ccccc3N)cc2)c1`, the values for the IC50 at Histone deacetylase 1 and in the data set with HCT-116 [5] were 17 µM and 10 µM, respectively.
For `Nc1ccccc1NC(=O)/C=C/c1ccc(NCCNc2ccccc2)nc1`, in that order: 2 µM and 5 µM.
Taken in the same sequence, the figures for `Nc1ccccc1NC(=O)/C=C/c1ccc(NCc2ccncc2)nc1` were 4 µM and 7 µM.
Turning to `Nc1ccccc1NC(=O)/C=C/c1ccc(NCc2ccccc2)nc1`, the IC50 on Histone deacetylase 1 stood at 3 µM.
Turning to `Nc1ccccc1NC(=O)/C=C/c1ccc(NCc2ccc([N+](=O)[O-])cc2)cc1`, the IC50 on Histone deacetylase 1 came out at 4 µM; in the data set on HCT-116 [5], 15 µM.
Regarding `COc1cc(CNc2ccc(C(=O)Nc3ccccc3N)cc2)cc(OC)c1OC`, the figures for the half-inhibitory concentration (IC50) on Histone deacetylase 1 and with HCT-116 [5] were 3 µM and 2 µM, respectively.
Regarding `Nc1ccccc1NC(=O)/C=C/c1ccc(CNc2ccccc2)cc1`, the results for the IC50 on Histone deacetylase 1 and in the data set with HCT-116 [5] were 17 µM and 11 µM, respectively.
On to `COc1ccc(CCNc2ccc(C(=O)Nc3ccccc3N)cn2)cc1`, for which, at Histone deacetylase 1, the IC50 was 3 µM.
Take `COc1cc(NCc2ccc(C(=O)Nc3ccccc3N)cc2)cc(OC)c1OC`: the IC50 at Histone deacetylase 1 amounted to 3 µM; in the data set on HCT-116 [5] it was 2 µM.
Consider `COc1cc(N(C)Cc2ccc(/C=C/C(=O)Nc3ccccc3N)cc2)cc(OC)c1OC`, for which the IC50 was 3 µM on Histone deacetylase 1 and 5 µM in the data set with HCT-116 [5].
Taken in the same sequence, the figures for `Nc1ccccc1NC(=O)/C=C/c1ccc(NCc2ccncc2)cc1` were 10 µM and 2 µM.
Taken in the same sequence, the figures for `COc1ccc(CNc2ccc(C(=O)Nc3ccccc3N)cc2)cc1` were 2 µM and 1 µM.
As to `COc1ccc(CNc2ccc(/C=C/C(=O)Nc3ccccc3N)cn2)cc1`, the IC50 at Histone deacetylase 1 turned out to be 2 µM.
Consider `COc1ccc(CNc2ccc(/C=C/C(=O)Nc3ccccc3N)cc2)cc1`, for which the IC50 at Histone deacetylase 1 amounted to 4 µM.
The same measure, in the same setting: to `COc1cc(NCc2ccc(/C=C/C(=O)Nc3ccccc3N)cn2)cc(OC)c1OC` belongs 3 µM.
Consider `COc1ccc(NCc2ccc(C(=O)Nc3ccccc3N)cc2)cc1`, for which the results for the IC50 on Histone deacetylase 1 and in the data set with HCT-116 [5] were 0.6 µM and 2 µM, respectively.
In the case of `COc1ccc(CNc2ccc(C(=O)Nc3ccccc3N)cn2)cc1`, the concentration for half-maximal inhibition (IC50) at Histone deacetylase 1 turned out to be 4 µM.
Regarding `COc1cc(CNc2ccc(/C=C/C(=O)Nc3ccccc3N)cn2)cc(OC)c1OC`, the IC50 at Histone deacetylase 1 was found to be 4 µM.
As to `COc1ccc(CNc2ccc(C(=O)Nc3ccccc3N)cc2)cc1OC`, the IC50 at Histone deacetylase 1 turned out to be 4 µM.
`Nc1ccccc1NC(=O)/C=C/c1ccc(NCc2ccc(OC(F)(F)F)cc2)cc1`: the figures for the half-inhibitory concentration (IC50) at Histone deacetylase 1 and with HCT-116 [5] were 5 µM and 50 µM, respectively.
In the case of `COc1cc(CNc2ccc(C(=O)Nc3ccccc3N)cn2)cc(OC)c1OC`, the IC50 at Histone deacetylase 1 was found to be 5 µM; in the data set with HCT-116 [5], 3 µM.
Regarding `COc1ccc(NCc2ccc(/C=C/C(=O)Nc3ccccc3N)cc2)cc1OC`, the results for the IC50 on Histone deacetylase 1 and in the data set with HCT-116 [5] were 2 µM and 5 µM, respectively.
For `COc1ccc(NCc2ccc(C(=O)Nc3ccccc3N)cc2)cc1OC`, the inhibition in vivo at 50 mg/kg in the data set with HCT-116 [6] and with SW48 was 66% throughout. The half-life in data set [1] was 42 min. In the data set with HMEC, this molecule had an IC50 of 15 µM. The Activity result in data set [3] was “Dose-dependent effect”. Moreover, the result in the data set on T-24 and in the data set with HCT-116 [4] was Active.
With `Nc1ccccc1NC(=O)/C=C/c1ccc(NCc2ccc(OC(F)(F)F)cc2)nc1`, the figures for the IC50 on Histone deacetylase 1 and with HCT-116 [5] were 2 µM and 4 µM, respectively.
Regarding `COc1ccccc1NCc1ccc(/C=C/C(=O)Nc2ccccc2N)cc1`, the half-maximal inhibitory concentration (IC50) at Histone deacetylase 1 worked out at 22 µM.
Take `COc1ccc(NCc2ccc(/C=C/C(=O)Nc3ccccc3N)cc2)cc1`: at Histone deacetylase 1, the IC50 is 4 µM.
`Nc1ccccc1NC(=O)/C=C/c1ccc(NCCCc2ccccc2)nc1`: the IC50 on Histone deacetylase 1 is 3 µM; in the data set with HCT-116 [5], 2 µM.
